Experiment [1] relates to Pseudomonas aeruginosa. In words: Antibacterial activity at Pseudomonas aeruginosa PAO1 at 2 mM. The experiment is classed as functional, organism-based.
The subject of experiment [2] is Pseudomonas aeruginosa PAO1. In words: Inhibition of Pseudomonas aeruginosa PAO1 quorum sensing assessed as inhibition of pycocyanin production at 0.5 mM after 24 hrs by spectrometry. In a few lines:
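PAO1 grown overnight in LB, washed in fresh medium and diluted to OD600 0.05. Aliquots were grown 24 h in tubes with compound at 0.5 mM. Pyocyanin was extracted from filtered culture supernatant and quantified by a published method. Significance versus untreated control was set at P < 0.05.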

Experiment [3] has as its system Pseudomonas aeruginosa PAO1. Nature of the experiment: Inhibition of Pseudomonas aeruginosa PAO1 quorum sensing assessed as inhibition of protease production at 0.5 mM after 10 hrs by colorimetric method. In short, it runs like this: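 PAO1 grown overnight at 37 °C in PB medium ([…]), washed, diluted to OD600 0.05 and grown to midlog. Cells were washed again, reset to OD600 0.05 and cultured 10 h with compound at 0.5 mM. Filtered supernatant was incubated with azocasein in 10 mM Tris pH 7.2 and 1 mM CaCl₂ for 4 h at 37 °C with agitation, then quenched with NaOH and centrifuged.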

Calls of active or inactive are those of the source. The calls are words filed in the database; no cut-off is given here.

These results are taken from ChEMBL document CHEMBL1165973, “Design, synthesis and antibacterial activity of novel andrographolide derivatives” (Bioorg Med Chem, 2010).

Regarding `C=C1CC[C@@H]2[C@](C)(CO)[C@H](O)CC[C@@]2(C)[C@@H]1C/C=C1/C(=O)OC[C@H]1OC(=O)CCCCCCCCCCC`, the result in experiment [1] was inactive. For the same compound, the inhibition result in experiment [2] and in experiment [3] was “Active” in each case.

Turning to `C=C1CC[C@@H]2[C@](C)(CO)[C@H](O)CC[C@@]2(C)[C@@H]1C/C=C1/C(=O)OC[C@H]1OC(=O)CCCCCCC`, the outcome in experiment [1] was inactive. The inhibition result in experiment [2] was “Active”.

For `C=C1CC[C@@H]2[C@](C)(CO)[C@H](O)CC[C@@]2(C)[C@@H]1C/C=C1/C(=O)OC[C@H]1OC(=O)/C=C/c1ccco1`, the outcome in experiment [1] was inactive. For the same compound, the inhibition result in experiment [2] and in experiment [3] was “Active” throughout.

Regarding `C=C1CC[C@@H]2[C@]3(C)COC(C)(C)O[C@@H]3CC[C@@]2(C)[C@@H]1C/C=C1/C(=O)OC[C@H]1OC(=O)CCCCCCC`, the result in experiment [1] was inactive.

Consider `C=C1CC[C@@H]2[C@](C)(CO)[C@H](O)CC[C@@]2(C)[C@@H]1C/C=C1/C(=O)OC[C@H]1OC(=O)/C=C/C1CCCCC1`, for which the outcome in experiment [1] was inactive. Also, the inhibition entry in experiment [2] and in experiment [3] was “Active” each time.

Turning to `C=C1CC[C@@H]2[C@](C)(CO)[C@H](O)CC[C@@]2(C)[C@@H]1C/C=C1/C(=O)OC[C@H]1OC(=O)CCCC[C@H]1CCSS1`, the inhibition entry in experiment [2] and in experiment [3] was “Active” in each case.

For the compound `C=C1CC[C@@H]2[C@]3(C)COC(C)(C)O[C@@H]3CC[C@@]2(C)[C@@H]1C/C=C1/C(=O)OC[C@H]1OC(=O)CCCCC`, the outcome in experiment [1] was inactive.

As to `C=C1CC[C@@H]2[C@](C)(CO)[C@H](O)CC[C@@]2(C)[C@@H]1C/C=C1/C(=O)OC[C@H]1OC(=O)CCCC`, the result in experiment [1] was inactive. The inhibition result in experiment [2] was “Active”.

Take `C=C1CC[C@@H]2[C@](C)(CO)[C@H](O)CC[C@@]2(C)[C@@H]1C/C=C1/C(=O)OC[C@H]1OC(=O)CCCCC`: the result in experiment [1] was inactive. Also, the inhibition result in experiment [2] and in experiment [3] was “Active” throughout.

For the compound `C=C1CC[C@@H]2[C@]3(C)COC(C)(C)O[C@@H]3CC[C@@]2(C)[C@@H]1C/C=C1/C(=O)OC[C@H]1OC(=O)CCCC1CCCC1`, the result in experiment [1] was inactive.

Take `C=C1CC[C@@H]2[C@](C)(CO)[C@H](O)CC[C@@]2(C)[C@@H]1C/C=C1/C(=O)OC[C@H]1OC(=O)CC12CC3CC(CC(C3)C1)C2`: the result in experiment [1] was inactive. Besides, the inhibition result in experiment [2] and in experiment [3] was “Active” each time.

`C=C1CC[C@@H]2[C@](C)(CO)[C@H](O)CC[C@@]2(C)[C@@H]1C/C=C1/C(=O)OC[C@H]1OC(=O)CCCCC1CCCC1`: the outcome in experiment [1] was inactive. For the same compound, the inhibition entry in experiment [2] and in experiment [3] was “Active” throughout.

Consider `C=C1CC[C@@H]2[C@]3(C)COC(C)(C)O[C@@H]3CC[C@@]2(C)[C@@H]1C/C=C1/C(=O)OC[C@H]1OC(=O)/C=C/C`, for which, in experiment [1], the result was inactive.

As to `C=C1CC[C@@H]2[C@]3(C)COC(C)(C)O[C@@H]3CC[C@@]2(C)[C@@H]1C/C=C1/C(=O)OC[C@H]1OC(=O)CCCCCCCCCCC`, the outcome in experiment [1] was inactive.

In the case of `C=C1CC[C@@H]2[C@]3(C)COC(C)(C)O[C@@H]3CC[C@@]2(C)[C@@H]1C/C=C1/C(=O)OC[C@H]1OC(=O)/C=C/c1ccco1`, the result in experiment [1] was inactive.

Regarding `C=C1CC[C@@H]2[C@](C)(CO)[C@H](O)CC[C@@]2(C)[C@@H]1C/C=C1/C(=O)OC[C@H]1OC(=O)/C=C/C`, the outcome in experiment [1] was inactive. In addition, the inhibition entry in experiment [2] and in experiment [3] was “Active” in each case.

Regarding `C=C1CC[C@@H]2[C@]3(C)COC(C)(C)O[C@@H]3CC[C@@]2(C)[C@@H]1C/C=C1/C(=O)OC[C@H]1OC(=O)/C=C/C1CCCCC1`, in experiment [1], the result was inactive.

As to `C=C1CC[C@@H]2[C@]3(C)COC(C)(C)O[C@@H]3CC[C@@]2(C)[C@@H]1C/C=C1/C(=O)OC[C@H]1OC(=O)C12CC3CC(CC(C3)C1)C2`, the result in experiment [1] was inactive.

Consider `C=C1CC[C@@H]2[C@](C)(CO)[C@H](O)CC[C@@]2(C)[C@@H]1C/C=C1/C(=O)OC[C@H]1O`, for which, in experiment [2], the inhibition entry was “Active”.

As for `C=C1CC[C@@H]2[C@]3(C)COC(C)(C)O[C@@H]3CC[C@@]2(C)[C@@H]1C/C=C1/C(=O)OC[C@H]1OC(=O)CCCC`, the outcome in experiment [1] was inactive.
